Compound activity deposited in PubChem BioAssay by several laboratories.
Most compounds without a hit are left out; they make up all but 4.6% or so of the library.
Arrestin-AP2 inh: inhibitors of human beta-arrestin and AP2 interaction. 340,000 compounds, 0.31% hits. inhibition, % at 10 µM. FITC-arrestin peptide / GST-AP2 beads, flow cytometry; AP2 beta2 appendage carries R879A mutation;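 active means inhibition above a set limit, near 3 SD of compounds lacking own fluorescence, cut at about 54% in these data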
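Test system: GST-tagged AP2 beta2-adaptin appendage (R879A) on 4 µm glutathione beads; also added: fluorescein-tagged arrestin peptide at 50 nM final; timing: 12 min plus 1 h, RT; signal: flow cytometry, FL1 (488/535 nm); read-out: percent drop in bead-associated FITC signal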
PolyA inh: blocks polyadenylation in yeast reporter cells; S. cerevisiae SKY197-pL101 polyadenylation reporter, beta-gal luminescence; efflux-impaired pdr1/pdr3 knockout yeast; score 100 = 6 SD above DMSO; 300,000 compounds, 0.02% hits; activity score, % at 12 µM;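 active means lowest replicate activity score at least 50, where 100 means six control SD above control mean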;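 further: yeast exposed to compound for 9 h at 30 °C; higher score means more reporter readthrough which indicates perturbed polyadenylation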
NLRP3 yeast inh: blocks the NALP3 inflammasome reconstituted in yeast | Yeast reconstituted NLRP3/ASC/caspase-1, beta-gal luminescence, 24 h | 330,000 compounds, 0.39% hits | inhibition, % at 10 µM;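 active means inhibition of 50% or more; inactive means inhibition below 50%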
ALR H2O2 inh: inhibitors of human sulfhydryl oxidase ALR. P55789. 290,000 compounds, 3.8% hits. inhibition, % (test concentration not listed). purified ALR, DTT oxidation, H2O2 HRP-luminol luminescence;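 active means mean replicate inhibition above about 79%, with every replicate also reaching it, limit read from the data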
NALP1 inh: NALP1 inhibition; S. cerevisiae NALP1/ASC/caspase-1 growth, X-gal OD620, 72 h; inhibition, % at 10 µM; 280,000 compounds, 0.61% hits; in the data active means inhibition mostly above about 24%, no sharp cut-off; inactive means mostly below about 32%
DSG3 Ab inh: blocks pemphigus antibody binding to human desmoglein-3; P32926; DSG3-coupled beads, scFv-anti-DSG3-GFP binding, flow cytometry; stronger effect = lower value; binding (percent of control), % at 10 µM; 310,000 compounds, 0.48% hits; AID 588358;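 active means binding more than 3 SD below its plate's average and above zero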
Target sequence (P32926 whole entry, looked up): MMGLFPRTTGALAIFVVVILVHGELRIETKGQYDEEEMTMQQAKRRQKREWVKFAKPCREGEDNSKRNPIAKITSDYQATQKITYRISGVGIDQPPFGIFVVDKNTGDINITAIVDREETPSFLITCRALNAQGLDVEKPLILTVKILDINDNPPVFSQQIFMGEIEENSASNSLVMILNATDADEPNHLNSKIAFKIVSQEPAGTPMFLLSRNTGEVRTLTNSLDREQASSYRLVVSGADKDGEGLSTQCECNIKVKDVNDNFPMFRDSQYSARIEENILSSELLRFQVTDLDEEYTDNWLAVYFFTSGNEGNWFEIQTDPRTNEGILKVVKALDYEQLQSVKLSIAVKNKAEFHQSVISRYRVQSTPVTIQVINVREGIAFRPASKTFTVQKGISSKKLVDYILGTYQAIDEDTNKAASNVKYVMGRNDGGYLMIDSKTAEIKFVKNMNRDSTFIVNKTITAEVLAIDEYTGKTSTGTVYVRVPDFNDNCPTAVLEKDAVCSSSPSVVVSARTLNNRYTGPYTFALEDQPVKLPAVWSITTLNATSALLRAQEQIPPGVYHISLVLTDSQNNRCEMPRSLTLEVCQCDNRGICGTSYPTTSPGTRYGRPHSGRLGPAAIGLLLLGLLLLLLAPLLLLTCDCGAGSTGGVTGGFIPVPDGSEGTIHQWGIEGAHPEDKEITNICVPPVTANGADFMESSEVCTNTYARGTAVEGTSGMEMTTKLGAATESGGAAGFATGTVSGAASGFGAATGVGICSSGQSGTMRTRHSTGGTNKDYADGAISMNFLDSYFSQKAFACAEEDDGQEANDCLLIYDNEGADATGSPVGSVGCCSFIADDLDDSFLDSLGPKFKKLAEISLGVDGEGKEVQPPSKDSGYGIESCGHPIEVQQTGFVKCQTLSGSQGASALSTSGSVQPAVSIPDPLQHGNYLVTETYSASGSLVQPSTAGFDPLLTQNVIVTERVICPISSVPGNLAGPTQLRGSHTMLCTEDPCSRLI
Each line names hits and unclear results; the compound was inactive in the other large screens.

COc1ccc2nc(SCC(=O)Nc3ccc4[nH]c(=O)[nH]c4c3)[nH]c2c1	none (no result: PolyA inh, NALP1 inh, DSG3 Ab inh)
CC1CCCCN1S(=O)(=O)c1ccc(C(=O)Nc2nnc(C3=COCCO3)o2)cc1 (stereo not given)	ALR H2O2 inh 97 (no result: DSG3 Ab inh)
OCCN1CCN(CC/C=C2/c3ccccc3Sc3ccc(Cl)cc32)CC1	none (no result: PolyA inh, NALP1 inh)
C=CC[n+]1ccn(-c2nc3ccccc3nc2[N-]S(=O)(=O)c2cccs2)c1	ALR H2O2 inh 95
CCOC(=O)N/N=C/c1ccc(OC)c(O)c1	ALR H2O2 inh 94
O=c1c2ccccc2cnn1Cc1n[nH]c(=S)n1-c1cc(Cl)cc(Cl)c1	none
C[C@@H]1C[C@H](Nc2ccccc2)c2ccccc2N1C(=O)c1cccnc1	none
CCCc1cc(=O)oc2cc(OCC(=O)NCC(O)c3ccccc3)ccc12 (stereo not given)	DSG3 Ab inh 0.7
Cc1ccc(C(=O)O)cc1NC(=S)NC(=O)c1ccc(-c2ccccc2)cc1	ALR H2O2 inh 98
NC(=O)Cc1ccc(C(=O)c2ccc(F)cc2)s1	DSG3 Ab inh 75
O=C(O)c1cccc2c1C(=O)c1ccc(-c3ccc(Cl)c(C(F)(F)F)c3)cc1S2(=O)=O	none (no result: PolyA inh, NALP1 inh)
Cc1ccc(CN2C(=O)CC(Nc3ccc(N4CCOCC4)cc3)C2=O)cc1 (stereo not given)	ALR H2O2 inh 99.5
O=C(NC1CCCC1)C1CCCN1S(=O)(=O)c1cccc2cccnc12 (stereo not given)	ALR H2O2 inh 89
Cc1ccc(C)c(N(CC(=O)NCc2ccco2)C(=O)CCC(=O)Nc2nccs2)c1	none
COc1ccc(-n2cc(-c3ccccc3)[nH]c2=S)cc1	ALR H2O2 inh 85
CCCCC(=O)Nc1ccnc(-c2cccnc2)n1	ALR H2O2 inh 85
COc1ccc(/C=N/NC(=O)C(=O)N2CCCCCC2)cc1O	ALR H2O2 inh 83 (no result: DSG3 Ab inh)
COc1cc(/C=C/C(=O)Nc2ccncc2)cc(OC)c1OC	ALR H2O2 inh 85
O=C(CCSCCC(=O)NCc1ccco1)NCc1ccco1	none (no result: Arrestin-AP2 inh, DSG3 Ab inh)
COc1cc(NC(=O)CCc2c(C)noc2C)c(C(=O)O)cc1OC	none (no result: Arrestin-AP2 inh, PolyA inh, NLRP3 yeast inh, ALR H2O2 inh, NALP1 inh)
CCc1cccc2c(SCC(=O)NCC3CCCO3)nc(-c3ccc(F)cc3)nc12 (stereo not given)	DSG3 Ab inh 78
CC(C)C[C@@H](CO)NS(=O)(=O)c1c(F)cccc1F	none (no result: PolyA inh, NLRP3 yeast inh, ALR H2O2 inh, NALP1 inh)
O=C(NC(=S)N(Cc1ccccc1)c1ccccn1)C1CC1	ALR H2O2 inh 99
COc1ccc(OCC(=O)NCCC2=CCCCC2)c([N+](=O)[O-])c1	none
C[C@@H]1CN([C@H](C)CO)C(=O)c2cc(Br)cnc2O[C@@H]1CN(C)C(=O)NC1CCCC1	none (no result: Arrestin-AP2 inh, PolyA inh, NLRP3 yeast inh, ALR H2O2 inh, NALP1 inh)
CC(C)(C)NC(=O)C(c1ccc(-c2ccccc2)cc1)N(C[C@H]1CC[C@@H]([C@@H]2CC[C@H](CO)O2)O1)C(=O)c1ccc(C(C)(C)C)cc1 (stereo not given in full)	none (no result: PolyA inh, NLRP3 yeast inh, ALR H2O2 inh, NALP1 inh)
Nc1ccn(C2OC(CCl)C(O)C2O)c(=O)n1 (stereo not given)	none (no result: Arrestin-AP2 inh, PolyA inh, NLRP3 yeast inh, ALR H2O2 inh, NALP1 inh)
Cc1ccc(S(=O)(=O)NCCCNS(=O)(=O)c2ccccc2)cc1	none
Nc1ccccc1Sc1nc2ccccc2[nH]1	none
O=C(COc1cccc(C(F)(F)F)c1)N1CCN(c2ccc(O)cc2)CC1	none (no result: ALR H2O2 inh)
CCOC(=O)C(=O)N/N=C/c1ccc(F)cc1	none
COc1ccc(-n2nc(C(=O)NCC(=O)N3CCCC3)c3ccccc3c2=O)cc1Cl	DSG3 Ab inh inconclusive
COc1ccc2[nH]c3c(NCc4ccco4)ncnc3c2c1	ALR H2O2 inh 98 (no result: Arrestin-AP2 inh, DSG3 Ab inh)
O=C(NNC(=O)c1cccs1)c1ccccc1	none
CCOc1cc(/C=N/NC(=O)CCCC(=O)NC2CCCCC2)ccc1O	ALR H2O2 inh 99
Cc1oc2cc3oc(=O)c(CC(=O)N[C@@H](C)C(=O)NC(Cc4ccc(Cl)cc4)C(=O)O)c(C)c3cc2c1C (stereo not given in full)	ALR H2O2 inh 98
CCOc1cc(/C=C2/NC(=O)N(CC(=O)OC)C2=O)ccc1O	ALR H2O2 inh 96
CN(C)CCCN1c2ccccc2Sc2ccc(Cl)cc21	ALR H2O2 inh 98.3
